Bioassay records (PubChem BioAssay)
bIAP act – increases bovine intestinal alkaline phosphatase activity | hit rate 0.17% among 200,000 | activation factor at 20 µM | purified bovine IAP, CDP-star luminescence, 30 min; active compounds read high; fold of DMSO-control signal, blank-subtracted | AID 1016;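 active = activation factor of 2 or more at 20 µM, a signal rise over negative controls twice the positive control's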
hIAP inh – blocks human intestinal alkaline phosphatase | P09923 | purified IAP, CDP-Star luminescence, 30 min | inhibition, % at 10 µM | hit rate 0.12% among 330,000;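 active = inhibition reaching a set limit with compound at 10 µM in the primary screen, cut at about 35% in these data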;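 note: plate controls were DMSO wells with enzyme for no effect and no-enzyme buffer wells for full effect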
Target sequence (P09923 whole entry, looked up): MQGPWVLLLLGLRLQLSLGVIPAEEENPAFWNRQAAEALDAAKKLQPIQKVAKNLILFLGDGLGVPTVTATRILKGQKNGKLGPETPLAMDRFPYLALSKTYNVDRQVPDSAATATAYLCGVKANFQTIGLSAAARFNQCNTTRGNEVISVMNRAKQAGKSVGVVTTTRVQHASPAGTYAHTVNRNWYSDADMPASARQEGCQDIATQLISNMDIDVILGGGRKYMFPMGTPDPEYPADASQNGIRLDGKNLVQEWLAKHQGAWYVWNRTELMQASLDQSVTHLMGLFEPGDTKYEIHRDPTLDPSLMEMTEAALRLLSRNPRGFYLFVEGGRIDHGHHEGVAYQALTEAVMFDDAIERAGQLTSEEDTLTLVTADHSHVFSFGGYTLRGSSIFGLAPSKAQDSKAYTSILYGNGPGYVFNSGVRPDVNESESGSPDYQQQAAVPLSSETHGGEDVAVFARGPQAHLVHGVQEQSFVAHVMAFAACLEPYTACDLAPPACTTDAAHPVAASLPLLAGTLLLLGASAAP
mIAP act – mouse IAP activation. hit rate 0.24% among 330,000. muIAP, CDP-Star luminescence, 30 min; active compounds read high; 1 = vehicle-only enzyme signal, 0 = enzyme-free wells. activation factor at 10 µM. AID 2805;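 active = activation factor of at least 2 at 20 µM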
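System: mouse IAP enzyme. Reagent: CDP-Star chemiluminescent phosphatase substrate. Benchmarks: DMSO wells, no-enzyme wells. Times: 30 min enzyme-substrate-compound incubation at room temperature. Detection: luminescence from enzymatic CDP-Star hydrolysis. Doses: test compounds delivered from DMSO solution.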
hIAP act – human IAP activation. P09923. purified human IAP, CDP-Star luminescence, 30 min; active compounds read high; 1 = vehicle-only enzyme, 0 = enzyme-free background. activation factor at 10 µM. hit rate 0.16% among 330,000;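 active = activation factor of the enzyme at least 2-fold when tested at 20 µM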
bIAP inhibitor – intestinal alkaline phosphatase (bovine) inhibition; purified bovine IAP, CDP-star luminescence, 30 min; AID 1019; 190,000 tested, under 10 active; inhibition, % at 20 µM;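 active = over 50% inhibition of intestinal alkaline phosphatase at 20 µM in the single-dose screen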
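System: purified bovine intestinal alkaline phosphatase (IAP) enzyme; Input: IAP diluted 1/65,000,000 in the well; Measured by: CDP-star luminescence signal; Compound dosing: 20 µM single dose; Incubation: 30 min reaction at room temperature.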
mIAP block – mouse IAP inhibition; purified mouse IAP, CDP-Star luminescence, 30 min; inhibition, % at 10 µM; hit rate 0.2% among 330,000; AID 2806;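 active = inhibition of at least 40% at 10 µM in the primary screen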;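 note: plate controls were DMSO with enzyme for no effect and no enzyme wells for full effect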
mIAP inh conf – mouse IAP inhibition confirmation; shares compounds with mIAP block; purified mouse IAP, CDP-Star luminescence, 30 min; inhibition, % at 10 µM; hit rate 4.7% among 11,000;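 active = inhibition of at least 40% at 10 µM in either of the two replicates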;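 note: plate controls were DMSO wells with enzyme for no effect and buffer wells lacking enzyme for full effect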
* hit, by the source's call; i = inactive; / = not tested or not shown. Hits are enriched below; roughly 0.79% of the tested compounds scored in any of these assays.

SMILES | bIAP act | hIAP inh | mIAP act | hIAP act | bIAP inhibitor | mIAP block | mIAP inh conf
CCOC(=O)C(C)Sc1nc2c(c(=O)[nH]c(=O)n2C)n1C/C=C(/C)Cl (stereo not given) | 1.1 | 12.9 | 0.324 | 0.871 | -9.7 | 67.6* | 70.7*
COCCc1nc2ccc(C(=O)N(C)Cc3cccc(-n4cccn4)c3)cc2o1 | / | -10.0 | 0.98 | 1.1 | / | 2.0 | /
COc1ccc2nc(SCC(=O)NC3CC3)c(C#N)cc2c1 | / | -18.8 | 1.07 | 1.19 | / | -6.7 | /
CC(O)c1cccc(NC(=O)Nc2cccc(NC(=O)Nc3cccc(C(C)O)c3)c2)c1 (stereo not given) | / | -19.1 | 2.52* | 1.19 | / | -152.1 | -88.9
O=C(Nc1ccccc1)Nc1ccc2c(c1)CCC2 | / | 7.9 | 2.18* | 0.921 | / | -118.1 | -94.8
O=C(Nc1ccc(OC(F)F)cc1)Nc1cccc(C(F)(F)F)c1 | 0.9 | -20.5 | 3.22* | 1.21 | 12.3 | -222.4 | -99.2
CN(Cc1ccccc1)C(=O)c1[nH]cnc1C(=O)Nc1ccc(Cl)cc1 | / | -45.9 | 0.967 | 1.46 | / | 3.3 | /
COc1ccc(C(C)=O)cc1COC(=O)CCNS(=O)(=O)c1ccc(C)c(C)c1 | / | 7.0 | 1.01 | 0.93 | / | -1.4 | /
CC1CCN(C(=O)COC(=O)[C@H](C)NS(=O)(=O)/C=C/c2ccccc2)CC1 | 1 | 17.9 | 0.96 | 0.821 | 4.0 | 4.0 | /
O=C(CSc1n[nH]c(-c2ccccc2)n1)c1ccc(O)c(O)c1 | 0.3 | -1.2 | 0.35 | 1.01 | / | 65.0* | 69.0*
CC1(c2ccc(Cl)cc2)NC(=O)N(CN2CCOCC2)C1=O (stereo not given) | / | 14.3 | 0.934 | 0.857 | / | 6.6 | /
Cc1ccccc1C(=O)N1CCC(C(=O)Nc2cccc(F)c2)CC1 | 1.1 | -15.8 | 1.09 | 1.16 | -12.5 | -9.0 | /
CCOc1cc(/C=C2\SC(=S)N(Nc3ccccc3)C2=O)ccc1O | 0.9 | -12.5 | 0.564 | 1.12 | 5.9 | 43.6* | 47.2*
COc1ccc(C2CC(c3ccccc3F)=NN2c2ccc(S(N)(=O)=O)cc2)cc1 (stereo not given) | / | / | 2.13* | / | / | -113.5 | -113.3
CCCCCc1cc(OC)cc2c1C(=O)OC(C)(C)O2 | / | / | 0.963 | / | / | 3.7 | /
O=C(NCc1csc2ccccc12)Nc1cc(Cl)cc(Cl)c1 | / | 4.0 | 3.71* | 0.96 | / | -270.8 | -144.6
COc1ccc(C(=O)NCC(=O)NCC2COc3ccccc3O2)cc1 (stereo not given) | 0.9 | 2.9 | 0.981 | 0.971 | 13.0 | 1.9 | /
CCCC(=O)Nc1nnc(-c2ccco2)s1 | 1 | -2.2 | 0.913 | 1.02 | 4.5 | 8.7 | /
Cc1ccc(-n2nc3c(=O)n(CCCC(=O)NCc4ccccc4Cl)nc(C)c3c2C)cc1 | / | 0.9 | 0.957 | 0.991 | / | 4.3 | /
O=C(NNC(=O)c1ccc(O)cc1O)c1ccc(-c2ccccc2)cc1 | / | -41.6 | 0.571 | 1.42 | / | 42.9* | 40.1*
Cc1c(N2C(=O)/C(=C\c3ccccc3O)SC2=S)c(=O)n(-c2ccccc2)n1C | / | 13.2 | 0.856 | 0.868 | / | 14.4 | /
O=C(NC(=S)Nc1ccc2oc(=O)ccc2c1)c1cccc(Cl)c1 | / | -12.3 | 0.819 | 1.12 | / | 18.1 | /
O=C1CC(c2ccc(O)cc2)Oc2cc(O)cc(O)c21 (stereo not given) | 1.1 | -2.5 | 1.01 | 1.02 | -12.7 | -1.4 | /
CC(C)CNC(=S)NC(=O)c1csc([N+](=O)[O-])c1 | / | -17.5 | 0.89 | 1.18 | / | 11.0 | /
O=C(Cn1c(CO)nc2ccccc21)Nc1ccccc1Cl | 0.9 | 2.0 | 1.01 | 0.98 | 5.0 | -1.1 | /
SMILES | bIAP act | hIAP inh | mIAP act | hIAP act | bIAP inhibitor | mIAP block | mIAP inh conf
COc1cc(C(=O)OCC(=O)N2CCOCC2)c([N+](=O)[O-])cc1OC | / | 8.5 | 0.946 | 0.915 | / | 5.4 | /
CC(C)(CN1CCCC1)NC(=O)C1CCC(=O)N(CCCN2CCOCC2)C1 (stereo not given) | / | 33.7 | 0.979 | 0.663 | / | 2.1 | /
CCN(CC)CC#CCC(C)(c1ccccc1)c1ccccc1 | 1 | 2.6 | 0.989 | 0.974 | -2.2 | 1.1 | /
COc1ccc(CN2CC[C@H]3C=CC[C@@H](C(=O)Nc4ccc(Cl)c(C(F)(F)F)c4)[C@H]3C2=O)cc1OC | / | 9.2 | 2.1* | 0.908 | / | -109.6 | -185.4
COc1ccccc1CNC(=O)CCNS(=O)(=O)c1ccc2[nH]c(=O)oc2c1 | / | 0.2 | 0.592 | 0.998 | / | 40.8* | 74.6*
O=C(Nc1nnc(SCc2ccc(F)cc2)s1)c1ccc2c(c1)C(=O)N(c1ccccc1Cl)C2=O | 1.1 | -29.3 | 0.901 | 1.29 | -10.6 | 9.9 | /
Cc1ccccc1NC(=O)CSc1nnnn1C | 1 | -6.5 | 1.08 | 1.06 | 2.1 | -8.4 | /
O=C(N/N=C/c1ccc(O)c(O)c1)N/N=C/c1ccc(O)c(O)c1 | / | 20.2 | 0.514 | 0.798 | / | 48.6* | 71.6*
C#CCOCCOCCOCCNc1nc(N2CCN(C(=O)CCCCCCCCCCNC(=O)Cn3cc(C[C@@H](C)O)nn3)CC2)nc(N2CCN(C(=O)CCCCCCCCCCNC(=O)[C@@H]([C@H](C)CC)n3cc(CCCCCN)nn3)CC2)n1 | / | -8.4 | 6.11* | 1.08 | / | i | -458.7
C[C@H](CO)N1C[C@H](C)[C@@H](CN(C)C(=O)NC2CCCCC2)Oc2ccc(NC(=O)Nc3ccccc3)cc2C1=O | / | 10.5 | 2.59* | 0.895 | / | -158.8 | -99.6
COc1ccc2[nH]c3c(c2c1)CCN1C(=O)C(CC(=O)NC/C=C(\C)CCC=C(C)C)C[C@H](C(=O)N(C(C)C)C(C)C)[C@@]31C (stereo not given in full) | / | / | 2.16* | / | / | -115.6 | -100.5
O=[N+]([O-])c1ccccc1NC(=S)N/N=C/c1ccc(O)c(O)c1 | 0.8 | 13.4 | 0.251 | 0.866 | 18.4 | 74.9* | 72.1*
O=C(NNC(=O)c1cccc2ccccc12)c1ccc(-c2ccccc2)cc1 | 0.8 | -58.3 | 0.933 | 1.58 | 24.0 | 6.7 | /
CCN(CC)S(=O)(=O)c1ccc(NC(=O)Nc2cccc(C(F)(F)F)c2)cc1 | 0.8 | 25.9 | 2.81* | 0.741 | 16.5 | -180.8 | -102.6
CC1(C)CC[C@]2(C(=O)O)CC[C@]3(CO)C(=CCC4[C@@]5(C)C[C@H](O)[C@H](O)[C@@](C)(C(=O)O)C5CC[C@]43C)[C@@H]2C1 (stereo not given in full) | / | -12.1 | 1.11 | 1.12 | / | -11.3 | /
O=C(NN1C(=O)/C(=C\c2ccc(O)c([N+](=O)[O-])c2)SC1=S)c1ccccc1Cl | / | 18.2 | 0.564 | 0.818 | / | 43.6* | 48.8*
CC(C)NC(=O)N(C)C[C@H]1Oc2ccc(NC(=O)Nc3ccc4c(c3)OCO4)cc2C(=O)N([C@H](C)CO)C[C@@H]1C | / | -17.5 | 1.25 | 1.18 | / | -25.4 | /
CC(=O)Oc1cc(C(=O)OCC(=O)N2CCc3ccccc3C2)cc(OC(C)=O)c1OC(C)=O | / | -27.4 | 0.545 | 1.27 | / | 45.5* | 51.2*
CCOc1cc(/C=N/NC(=O)c2nnn(-c3nonc3N)c2C)ccc1OCc1cccc(F)c1 | / | -26.3 | 0.983 | 1.26 | / | 1.7 | /
O=C(Nc1cccc(S(=O)(=O)NC2=NCCC2)c1)c1ccc(C(F)(F)F)cc1 | / | 19.2 | 0.952 | 0.808 | / | 4.8 | /
CCCCCCc1ccc(N2C[C@H](Cc3ccccc3)[C@@H](CC(=O)NCc3ccc(OC)cc3)C2=O)cc1 | / | 14.5 | 2 | 0.855 | / | -99.5 | /
C/C(=N\NC(=O)c1cc(O)cc(O)c1)c1ccc(NC(=O)Cc2ccccc2)cc1 | / | -3.0 | 0.495 | 1.03 | / | 50.5* | 56.8*
